Variants at the floor of the assay were thinned out.
B1: tRNA (parent)
chain: GUUCCGUUGGCGUAAUGGUAACGCGUCUCCCUCCUAAGGAGAAGACUGCGGGUUCGAGUCCCGUACGGAACG

Variants of: B1
Test: yeast fitness relative to wild type (ratio to wild type); higher = fitter; tRNA-Arg(CCU), competitive growth, 37 C, YPD
In short: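 A pool of Saccharomyces cerevisiae strains, each with a tRNA-Arg(CCU) gene variant at the native genomic locus, was competed in YPD at 37°C for 24 hours across six parallel replicates. The variants had been chemically synthesised at a 3% per-site mutation rate over 69 sites, and gene amplicons before and after competition were read by 100-nucleotide paired-end sequencing. Darwinian fitness relative to wild type rested on changes in genotype frequencies. Genotypes required ≥ 100 starting reads, and estimates < 0.5 were set to 0.5.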

Variant	yeast fitness
GUUCCGUUGCCGUAAUGGUAACGCGUCUCCCUCCUAUGGAGAAGACUGCGGGUUCGAAUCCCGUACGGAACG	0.608
GUUCCGUUGCCGUAAUGGUAACGCGUCUCCCUCCUAAGGGGAAGACUGCGGGUUCGAGUCCGGUACGGAACG	≤ 0.5
GUUCCGUUGCCGUAAUGGUAACGCGUCUCCCUCCUAAGGUGAAGACUGCGGGUUCGAGUCCCGUACGGAACG	0.635
GUUCCGUUGCCGUAAUGGUAACGCGUCUCCCUCCUAAGGUGAAGACUGCAGGUUCGAGUCCCGUACGGAACG	≤ 0.5
GUUCCGUUGCCGUAAUGGUAACGCGUCUCCCUCCUAAGGAGACGACUGCGGGAUCGAGUCCCGUACGGAACG	≤ 0.5
GUUCCGUUGCCGUAAUGGUAACGCGUCUCCCUCCUAAGGAGAGGACUGCGGCUUCGAGUCCUAUACGGAACG	0.531
GUUCCGUUGCCGUAAUGGUAACGCGUCUCCCUCCUAAGGAGAUGACUACGAGUUCGAGUCCCGUACGGAACG	≤ 0.5
GUUCCGUUGCCGUAAUGGUAACGCGUCUCCCUCCUAAGGAGAAGCCUGCGGGUUCGAGUCCCGUACGGAACG	0.626
GUUCCGUUGCCGUAAUGGUAACGCGUCUCCCUCCUAAGGAGAAGCCUGCGGGUUCGAGCCCCGUACGGAACG	≤ 0.5
GUUCCGUUGCCGUAAUGGUAACGCGUCUCCCUCCUAAGGAGAAGGCUGCGGGUUCGAGUCCCGUCCGGCACG	0.571
GUUCCGUUGCCGUAAUGGUAACGCGUCUCCCUCCUAAGGAGAAGUCUGGGGGUUCGAGUACCGUACGGAACG	≤ 0.5
GUUCCGUUGCCGUAAUGGUAACGCGUCUCCCUCCUAAGGAGAAGUCUGCGGGUUCGAGUGCCGUAGGGAACG	≤ 0.5
GUUCCGUUGCCGUAAUGGUAACGCGUCUCCCUCCUAAGGAGAAGUCUACGGGUUAGAGUCCCGUACGGAACG	≤ 0.5
GUUCCGUUGCCGUAAUGGUAACGCGUCUCCCUCCUAAGGAGAAGUCUGCGGGGUCGAGUCCCGUACGGAACG	≤ 0.5
GUUCCGUUGCCGUAAUGGUAACGCGUCUCCCUCCUAAGGAGAAGACUGCGGGUUCGGGUCCCGUACGGAACG	0.604
GUUCCGUUGCCGUAAUGGUAACGCGUCUCCCUCCUAAGGAGAAGACUGCGGGUUCGGGUCCCGUUCGGAACG	≤ 0.5
GUUCCGUUGCCGUAAUGGUAACGCGUCUCCCUCCUAAGGAGAAGACUGCGGGUUCGUGUCCCGUACGGAACG	0.548
GUUCCGUUGCCGUAAUGGUAACGCGUCUCCCUCCUAAGGAGAAGACUGCGGGUUCGAGUCCCGUACGGUACG	0.661
GUUCCGUUGCCGUAAUGGUAACGCGUCUCCCUCCUAAGGAGAAGACUGCGGGUUCGAGUCCCGUACGGACCG	0.689

Variant	yeast fitness
GUUCCGUUGCAGUAAUGGUAACGCGUCUCCCUCCUAAGGAGAAGACUGCGGGUUCGAGUCCCGUACGGAACG	0.6
GUUCCGUUGCAGUAAUGGUAACGCGUCUCCCUCCUACGGAGAAGACUGGGGGUUCGAGUCCUGUACGGAACG	≤ 0.5
GUUCCGUUGCAGUAAUGCUAACGUGUCUCCCUCCUAAGGAGAAGACUGCGGGUUCGAGUCCCGUAUGGAACG	0.529
GUUCCGUUGCGGUAAUGGUAUCGCGUCUCCCUCCUAAGGAGAAGCCUGCGGCUUCGGGUCCCGUACGGAACG	≤ 0.5
GUUCCGUUGCGGUAAUGGUAACGCGUCUCCCUCCUAAGGAGAAGUCUGCGGGUUCGAGUCCCGUACGGAACG	≤ 0.5
GUUCCGUUGCGGUAAUGGUAAAGCGUCUCGCUCCUAAGGAGAAGACUGCGGGAUCGAGUCCCGUACGGAACG	0.653
GUUCCGUUGCGGUAAUGGUAAUGCGUCUCCCUCGUAAGGAGAAGACUGCGGGUUCGAGUCCCGUACGGCACG	0.589
GUUCCGUUGCGGUAAUGGUAACGGGUCUCCCUCCUAAGGAGAAGACUGCGGGUUCGAGUCCCGUACGGAACG	0.577
GUUCCGUUGCGGUAAUGGUAACGGGUCUCCCUCCUAAGGAGAAGACUCCGGGUUCGAGUCCCGUACGGAACG	≤ 0.5
GUUCCGUUGCGGUAAUGGUAACGGGUCUCCCUCCUAAGGAGAAGACUGCGGGUUCGAGUCCCGUACAGAACG	≤ 0.5
GUUCCGUUGCGGUAAUGGUAACGCGUCUCCCUCCUAAGGAGAAGACUGCGGGUUGGAGUCCUGUACGGAACG	0.62
GUUCCGUUGCGGAAAUGGUAACGCGUCUCCCUCCUGAGGAGAAGACUGCGGGUUUGAGUCCCGUACGGAACG	≤ 0.5
GUUCCGUUGCUGUAAUGGUAAGGCGUGUCCCUGCUAAGGAGCAGACUGCGGGUUCGAGUCCCGUACGGAACG	≤ 0.5
GUUCCGUUGCUGUAAUGGUAACGCGUGUCCCUCCUAAGGAGGAGACUGCGGGUUUGAGUCCCGUACGGAACG	0.785
GUUCCGUUGCUGUAAUGGUAACGCGUCUGCCUCCUAAGGAGUAGACUGCGGGUUCGAGUCCCGUACGGAACG	≤ 0.5
GUUCCGUUGCUGUAAUGGUAACGCGUCUGCCUCCUAAGGAGAAGACUGCGGGUUUGAGUCCCGUACGGAACG	0.556
GUUCCGUUGCUGUAAUGGUAACGCGUCUCGCUCCUAAGGAGAAGACUACGGGUACGAGUCCCGUACGGAACG	0.693
GUUCCGUUGCUGUAAUGGUAACGCGUCUCGCUCCUAAGGAGAAGACUACGGGUACGAGUCCCGUACGUAACG	≤ 0.5

From the RNAGym collection of RNA variant scans (doi:10.1126/science.aae0568)
